Results on ten compounds are retold here after BindingDB's records for doi:10.1021/jm030311v (Southern Research Institute, 2004).

SMILES strings stand for the structures. pEC50, pIC50, pKi: −log10 of the molar value.

The nature of experiment [1]: Apparent antagonist activity determined by measuring the ability to inhibit stimulation of [35S]GTP-gamma-S, binding to opioid receptor delta 1 in guinea pig caudate membranes. A general note: Binding of GTPγS marks nucleotide exchange on a G protein.
A short description of experiment [2]: Inhibitory concentration required for 50% inhibition of antagonism towards opioid receptor delta 1 in [35S]GTP-gamma-S, binding assay in guinea pig caudate.
The target of experiment [3] is Kappa-type opioid receptor (Cavia porcellus, UniProt P41144). Nature of the experiment: Apparent binding affinity of compound was determined by antagonism towards Opioid receptor kappa 1 in [35S]GTP-gamma-S, binding assay in guinea pig caudate.
Experiment [4] deals with T1, Mu-type opioid receptor (Cavia porcellus, UniProt P97266). Nature of the experiment: Apparent binding affinity of compound was determined by antagonism towards Opioid receptor mu 1 in [35S]GTP-gamma-S, binding assay in guinea pig caudate.
The target of experiment [5] is T1, Mu-type opioid receptor. Nature of the experiment: Agonistic activity towards Opioid receptor mu 1 was determined in [35S]GTP-gamma-S, binding assay in guinea pig caudate. The method in brief: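 Guinea pig caudate membranes (10-20 µg protein) incubated 3 h at 22 °C in Tris-HCl pH 7.4 containing 100 mM NaCl, 10 mM MgCl2, 1 mM EDTA, 100 µM GDP and 0.05-0.1 nM [35S]GTP-γ-S, then filtered and counted. Nonspecific binding defined with 10 µM GTP-γ-S. Site isolation used CTAP, nor-BNI, NTI or TIPP. […] Three experiments pooled; logistic fit.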

T1 sequence (P97266 whole entry): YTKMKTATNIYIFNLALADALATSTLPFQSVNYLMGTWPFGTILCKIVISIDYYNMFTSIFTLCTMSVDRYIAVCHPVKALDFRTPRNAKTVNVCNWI
Sequence of Kappa-type opioid receptor (P41144 whole entry): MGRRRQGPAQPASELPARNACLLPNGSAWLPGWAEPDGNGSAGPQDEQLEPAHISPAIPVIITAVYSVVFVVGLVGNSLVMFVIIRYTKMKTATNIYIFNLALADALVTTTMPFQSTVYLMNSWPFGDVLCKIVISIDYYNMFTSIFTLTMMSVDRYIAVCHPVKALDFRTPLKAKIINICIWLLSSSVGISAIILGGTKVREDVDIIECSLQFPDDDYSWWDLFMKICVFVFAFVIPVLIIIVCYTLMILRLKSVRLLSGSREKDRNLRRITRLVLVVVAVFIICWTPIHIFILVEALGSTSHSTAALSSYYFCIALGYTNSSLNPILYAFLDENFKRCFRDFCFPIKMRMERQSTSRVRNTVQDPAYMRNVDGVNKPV

What is called pKi is the negative decadic logarithm of the Ki, by convention in mol/L. Consider `Oc1ccc2c3c1OC1c4ncc(-c5ccc(Cl)cc5)cc4C[C@@]4(O)[C@@H](C2)N(CC2CC2)CC[C@]314` (stereo partly drawn) [5'-(Chlorophenyl)-17-(cyclopropylmethyl) -6,7-didehydro-3,14-dihydroxy-4,5alpha-epoxypyrido-[2',3':6,7]morphinan], for which the pKi in experiment [1] is 9.74.
Consider `CN1CC[C@]23c4c5ccc(O)c4O[C@H]2c2ncc(-c4ccc(Cl)cc4Cl)cc2C[C@H]3C1C5` [6-(2,4-dichlorophenyl)-19-methyl-(2R,10R)-11-oxa-8,19-diazahexacyclo[10.9.1.01,10.02,18.04,9.016,22]docosa-4(9),5,7,12,14,16(22)-hexaen-13-ol], for which, in experiment [1], the pKi is 8.96.
Usually pIC50 stands for the negative decadic logarithm of the IC50, by convention in mol/L. Lower therefore signals a high IC50. Regarding `CN1CC[C@]23c4c5ccc(O)c4O[C@H]2c2ncc(-c4ccc(Cl)c(Cl)c4)cc2C[C@H]3C1C5` [6-(3,4-dichlorophenyl)-19-methyl-(2R,10R)-11-oxa-8,19-diazahexacyclo[10.9.1.01,10.02,18.04,9.016,22]docosa-4(9),5,7,12,14,16(22)-hexaen-13-ol], the pIC50 in experiment [2] is 7.13.
`CN1CC[C@]23c4c5ccc(O)c4O[C@H]2c2ncc(-c4ccc(Br)cc4)cc2C[C@H]3C1C5` [6-(4-bromophenyl)-19-methyl-(2R,10R)-11-oxa-8,19-diazahexacyclo[10.9.1.01,10.02,18.04,9.016,22]docosa-4(9),5,7,12,14,16(22)-hexaen-13-ol]: in experiment [2], the pIC50 was 7.26.
With `Oc1ccc2c3c1O[C@H]1c4ncc(-c5ccc(Cl)cc5)cc4C[C@H]4C(C2)N(CC2CC2)CC[C@]314` [6-(4-chlorophenyl)-19-cyclopropylmethyl-(2R,10R)-11-oxa-8,19-diazahexacyclo[10.9.1.01,10.02,18.04,9.016,22]docosa-4(9),5,7,12,14,16(22)-hexaen-13-ol], the pKi in experiment [1] is 8.80.
With `CN1CC[C@]23c4c5ccc(O)c4O[C@H]2c2ncc(-c4ccc(Cl)cc4)cc2C[C@H]3C1C5` [6-(4-chlorophenyl)-19-methyl-(2R,10R)-11-oxa-8,19-diazahexacyclo[10.9.1.01,10.02,18.04,9.016,22]docosa-4(9),5,7,12,14,16(22)-hexaen-13-ol], in experiment [1], the pKi was 7.96.
Turning to `CN1CC[C@]23c4c5ccc(O)c4O[C@H]2c2ncc(-c4ccc(Cl)cc4)cc2C[C@@]3(O)C1C5` [6-(4-chlorophenyl)-19-methyl-(2S,10R)-11-oxa-8,19-diazahexacyclo[10.9.1.01,10.02,18.04,9.016,22]docosa-4(9),5,7,12,14,16(22)-hexaene-2,13-diol], the pKi in experiment [3] was 6.12; on Mu-type opioid receptor [4] it was less than 6.00.
Take `CN1CC[C@]23c4c5ccc(O)c4O[C@H]2c2ncc(-c4ccccc4)cc2C[C@@]3(O)C1C5` [19-methyl-6-phenyl-(2S,10R)-11-oxa-8,19-diazahexacyclo[10.9.1.01,10.02,18.04,9.016,22]docosa-4(9),5,7,12,14,16(22)-hexaene-2,13-diol]: the pIC50 in experiment [2] is 6.04.
For `CN1CC[C@]23c4c5ccc(O)c4O[C@H]2c2ncccc2C[C@H]3C1C5` [19-methyl-(2R,10R)-11-oxa-8,19-diazahexacyclo[10.9.1.01,10.02,18.04,9.016,22]docosa-4(9),5,7,12,14,16(22)-hexaen-13-ol], the pKi in experiment [1] was 6.23.
What is called pEC50 is the negative decadic logarithm of the EC50, by convention in mol/L. The low end stands for a large EC50, the high end for a small EC50. Compound `C[C@@H](NC(=O)[C@@H](N)Cc1ccc(O)cc1)C(=O)NCC(=O)N(C)[C@@H](Cc1ccccc1)C(=O)NCCO` [[tyrosyl-3,5-3H(N)]-D-Ala2-Mephe4-glyol5-enkephalin] gave a pEC50 on Mu-type opioid receptor [5] of 6.38.
